Screening results from PubChem.
An excerpt weighted towards active compounds, which were near 1.5% of everything screened.
697 NFkB inh: inhibitors of the PMA/ionomycin-induced NF-kB reporter in 697 B cells; 0.33% of 330,000 active; inhibition, % at 4 µM; 697 B-cell NF-kB luciferase reporter, 16 h; in the data active = inhibition above about 35%
Jurkat NFkB inh: inhibitors of the PMA/ionomycin-induced NF-kB reporter in Jurkat cells; PMA/ionomycin-induced NF-kB luciferase reporter, luminescence; inhibition, % at 4 µM; 0.53% of 330,000 active; AID 435003; in the data active = inhibition above about 50%
GASC-1 inh: blocks human GASC-1 demethylase activity | inhibition, % at 2.35 µM | GST-JMJD2C(1-420) H3K9me3 demethylation, DELFIA europium | 0.069% of 330,000 active | AID 2099 | Q9H3R0;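 active = more than half of a compound's replicate wells show inhibition beyond 50%, single wells judged on their own value; inconclusive = some, but no more than half, of replicates pass 50% inhibition; inactive = no replicate passes 50% inhibition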;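 also: signal counts dimethyl H3K9 product captured on neutravidin plate; 0% = median of DMSO wells and 100% = 0.3 times that DMSO median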
NR2E3 ag-1: activates human NR2E3 receptor; CHO-S Gal4-NCOR/VP16-NR2E3 two-hybrid, luciferase; inhibition of corepressor binding, % at 3.98 µM; 0.35% of 360,000 active; AID 602229;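 active = inhibition above the mean of all tested compounds plus 3 SD, cut at about 70% in these data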;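 also: 0% = DMSO with NR2E3 transfected cells and 100% = cells lacking NR2E3 construct; higher means lower luciferase signal from less NR2E3 corepressor binding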
GalR3 antagonist: antagonists of human GalR3; AID 651719; 0.44% of 360,000 active; HEK293 GalR3-CNG cAMP membrane potential fluorescence; galR3 body fused to GalR1 C-terminus; inhibition, % at 3 µM; O60755;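 active = inhibition above the screen-wide average plus 3 SD, cut at about 13% in these data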;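 also: forskolin and galanin both at EC90 stimulate the cells; cAMP rise reported by CNG channel membrane potential dye signal; 0% = forskolin plus galanin with DMSO and 100% = forskolin alone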
Target sequence (O60755 1-299 limits assumed): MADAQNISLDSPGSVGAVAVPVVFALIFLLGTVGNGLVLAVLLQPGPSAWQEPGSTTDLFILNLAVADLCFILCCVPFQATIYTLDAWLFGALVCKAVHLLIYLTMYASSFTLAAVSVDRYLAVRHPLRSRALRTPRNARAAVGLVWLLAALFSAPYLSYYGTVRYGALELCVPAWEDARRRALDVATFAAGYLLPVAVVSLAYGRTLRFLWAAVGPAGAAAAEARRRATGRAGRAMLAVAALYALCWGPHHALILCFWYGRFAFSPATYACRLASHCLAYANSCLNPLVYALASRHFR
NR2E3 ag-2: agonists of human nuclear receptor NR2E3. Q9Y5X4. GST-NR2E3/biotin-RetCOR TR-FRET, 1536-well. inhibition of corepressor binding, % at 4.78 µM. 0.12% of 320,000 active. AID 2300;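 active = percent inhibition above the cutoff of mean plus 3 SD of all tested compounds, set per screening campaign, cut at about 20% in these data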;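 also: 0% = DMSO wells and 100% = biotin wells as full block of FRET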
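system = GST-tagged NR2E3 plus biotinylated RetCOR corepressor | input = 1.35 nM GST-NR2E3 | also added = 7 nM biotin-RetCOR | schedule = 5 h incubation at 4 °C | measured by = TR-FRET with europium anti-GST and streptavidin-D2, 340 nm excitation | read-out = percent loss of FRET ratio relative to control wells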
697 NFkB conf: lowers PMA/ionomycin-induced NF-kB signal in 697 B cells. shares compounds with 697 NFkB inh. 697 B-cell NF-kB luciferase, 16 h. inhibition, % at 4 µM. 35% of 2,000 active; in the data active = inhibition mostly above about 28%, no sharp cut-off; inactive = mostly below about 22%
The depositor's hits bear a star; i = inactive; ? = inconclusive; nt = not tested or not shown.

SMILES	697 NFkB inh	Jurkat NFkB inh	GASC-1 inh	NR2E3 ag-1	GalR3 antagonist	NR2E3 ag-2	697 NFkB conf
Cc1ccc(NC(=O)c2ccc(CNc3c(N4CCC(C)CC4)c(=O)c3=O)cc2)cc1	50*	16	1	-22	-5	1	16
O=C(Nc1cccc(Cl)c1)Nc1cccc(C(=O)O)c1	-41	27	-41	-90	-5	1	nt
O=C(c1ccccc1)N1CCC(c2nc(-c3ccc(S(=O)(=O)NCC4CCCO4)cc3)no2)CC1 (configuration not stated)	-34	25	24	21	-2	5	nt
CCN(c1ccccc1)S(=O)(=O)c1ccc(C(=O)NC2CCCCC2)cc1	nt	nt	nt	-6	-5	nt	nt
Cc1ccc(CN2CCN(C3CCCC3)C(CCO)C2)s1 (configuration not stated)	-12	-4	-17	-38	-4	4	nt
COc1ccc(N2CCN(Cc3nc4c(c(=O)n(C)c(=O)n4C)n3CC(C)=O)CC2)cc1	-15	10	i	-1	-7	3	nt
CNC(=O)c1cc(Nc2nnc(-c3ccc(O)cc3)c3ccccc23)ccc1OC	35*	8	-7	-44	-2	-2	29*
CCOc1cc(/C=N/NC(=O)c2cc(-c3cccc(OC)c3)nc3ccccc23)ccc1O	-19	-14	2	-6	-3	2	nt
CC1(C(=O)NCc2ccc(Cl)c(Cl)c2)Oc2cccnc2NC1=O (configuration not stated)	13	4	-1	-12	-6	2	nt
CCOc1ccccc1NC(=O)c1ccc(CN2CCc3ccccc3C2)cc1	19	-3	-1	1	-8	3	nt
NS(=O)(=O)c1ccc(CCNC(=O)CSc2nc3ccsc3c(=O)n2CC2CCC(C(=O)O)CC2)cc1 (configuration not stated)	36*	3	-3	-37	-5	-3	10
CCOc1ccc(/C=C2\SC(=S)N(CCC(=O)Nc3cccc(C(=O)O)c3)C2=O)cc1	68*	29	5	10	-9	-2	68*
COc1ccc(NC(=O)[C@@H]2CC=C[C@@H]3CCN(C4CCCCC4)C(=O)[C@@H]32)cc1	36*	5	5	-15	5	1	18
CCCNC(=O)CCCCn1c(=S)[nH]c2c([nH]c3ccc(OC)cc32)c1=O	20	11	-8	-32	-6	-2	nt
Nc1c(-c2cccs2)cnc2c(-c3ccc(F)cc3)cnn12	-319	-147	-20	-168	-11	0	-358
NC(=O)c1nsc(C(=O)N(Cc2cccnc2)C(C(=O)NCc2ccc(F)cc2)c2ccc(F)cc2)c1N (configuration not stated)	1	1	-17	-13	-6	0	nt
CC(C)CCCCCCCCc1cccc(O)c1C(=O)O	nt	nt	nt	nt	-5	nt	nt
Cc1cccn2c(=O)c3cc(C(=O)NC4CCCCC4)c(=N)n(CCN4CCOCC4)c3nc12	53*	12	-4	-9	-6	4	39*
COc1ccc2c(c1)[C@@H](NC(=O)c1ccncc1)[C@@H]1Cc3ccccc3[C@H]21	nt	nt	nt	nt	-6	nt	nt
CCn1c(O)c(N=NC(=O)CNC(=O)c2cccnc2)c2ccccc21	nt	nt	nt	4	-4	nt	nt
Cc1c(C(=O)C(=O)NCC2CCCO2)c2ccccc2n1C (configuration not stated)	6	-5	-5	4	-7	-3	nt
Cc1ccc2nc(NC(=O)c3ccc(Br)o3)sc2c1	-277	-103	-18	-149	-9	-1	-284
C=C(C)COc1ccc(-c2ncncc2-c2ccc(Br)cc2)c(O)c1	-3	8	-11	-6	-9	-3	nt
COc1cc2c3c(c1)c(N=NC(N)=S)c(O)n3C(C)(C)C=C2C	42*	-1	-3	6	-4	1	42*
Cc1cc(NC(=O)c2cc(-c3ccco3)on2)no1	37*	-2	-3	-29	-8	-1	18
SMILES	697 NFkB inh	Jurkat NFkB inh	GASC-1 inh	NR2E3 ag-1	GalR3 antagonist	NR2E3 ag-2	697 NFkB conf
CC(C)N(C(=O)[C@H]1C[C@H](CC(=O)NCCCn2ccnc2)C(=O)N2CCc3c([nH]c4cc(CCC(=O)N(C)C)ccc34)[C@]12C)C(C)C	17	nt	nt	-25	1	nt	nt
O=C(O)CC1(CC(=O)Nc2ccc3c(c2)OCCCO3)CCCCC1	8	-8	17	4	-5	0	nt
CCc1cc2cc(C)cc(C)c2nc1Cl	1	1	0	5	-2	-2	nt
Cc1cc(NC(=O)CCCN2C(=O)/C(=C/c3ccccc3Cl)SC2=S)no1	60*	18	-4	18	-3	3	68*
O=C(Nc1nc2ccc(Cl)cc2s1)c1ccco1	-271	-67	?	-111	-2	-1	-301
CC(C)CN(Cc1cc(=O)oc2cc(-c3ccccc3)c(O)cc12)CC(C)C	-91	-9	6	11	11	-5	nt
Cc1cccc(NC(=O)CSc2nnc(-c3cc(C)n(-c4ccccc4)c3C)o2)c1C	71*	-12	11	-21	-3	1	25
CCCOc1ccc(C2C(C(=O)c3ccco3)=C(O)C(=O)N2CCCn2ccnc2)cc1 (configuration not stated)	4	-18	0	-24	-1	4	nt
Cc1cccc(C(=O)n2c(=S)nc3ccccn32)c1	-337	-132	-32	-100	nt	1	-291
CCOC(=O)c1cc(NC(=O)c2ccoc2C)cc(C(=O)OCC)c1	37*	10	nt	7	-8	-4	19
Cc1ccnc(NS(=O)(=O)c2cc([N+](=O)[O-])ccc2C)c1	36*	-6	1	-11	1	1	-4
CCCn1c(=O)n(C)c(=O)c2c(SCC(=O)NCC(c3ccccc3)N(C)C)nc(CC(C)C)nc21 (configuration not stated)	-3	16	9	-6	-1	2	nt
CC(=O)c1ccc(S(=O)(=O)Nc2cccc(-c3ccc4nncn4n3)c2)cc1	0	-5	-4	-15	-4	5	nt
O=C(N/N=C/c1ccc[nH]1)c1ccc(COc2cccc3cccnc23)cc1	15	-4	5	-40	3	3	nt
CCOC(=O)Nc1ccccc1C(=O)Nc1cc(C)cc(C)c1	12	0	8	28	-8	4	nt
CCOC(=O)c1ccc(NC(=S)N2CCSC2c2ccc(Br)cc2)cc1 (configuration not stated)	-23	-7	-6	9	-12	2	nt
O=C(Nc1nc2ccccc2s1)c1ccc(F)cc1	-343	-150	-2	-180	-9	0	-351
O=S(=O)(c1cccs1)N1CCN(CCOc2ccc(Cl)cc2)CC1	-9	14	-22	-3	0	3	nt
